Assay outcomes from PubChem.
Rows were chosen to be rich in hits. Some 1.6% of all compounds tested hit in one or more screens of this group.
SR-BI DiI inh: mouse SR-BI HDL lipid transfer inhibition; Q61009; ldlA[mSR-BI] CHO cells, DiI-HDL uptake fluorescence, 3 h; inhibition, % at 12.5 µM; 0.96% of 320,000 active; AID 488896;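 active means mean replicate inhibition of at least 70% and a set share of replicates each scoring 70 or more; inconclusive means meets just one of the two criteria; inactive means fails both criteria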;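 further: 0% = median of neutral control wells and 100% = median of positive control wells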
PvdQ inh: P. aeruginosa PvdQ acylase inhibition | purified PvdQ acylase, fluorescence plate reader | inhibition, % at 10 µM | 0.063% of 340,000 active; in the data active means inhibition above about 30%, passing the limit was not always enough; inconclusive means no clear call, values can overlap the other calls;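 further: 0% = vehicle neutral wells and 100% = reference inhibitor wells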
S100A4 MyoIIA: blocks human S100A4 binding to myosin IIA peptide; P26447; S100A4/TAMRA-MyoIIA peptide fluorescence polarization; inhibition, % at 10.7 µM; 0.14% of 360,000 active; AID 652163;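 active means mean inhibition of at least 70% across replicates, with every replicate also reaching that level; inconclusive means mean inhibition reaches 70% but some replicates fall short; inactive means mean inhibition below 70%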
Target sequence (P26447 whole entry, looked up): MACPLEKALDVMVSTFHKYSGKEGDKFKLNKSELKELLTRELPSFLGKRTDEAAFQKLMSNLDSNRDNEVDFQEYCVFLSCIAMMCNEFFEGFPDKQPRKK
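Compound dosing: one dose per compound; test system: human S100A4 monomer with TAMRA-labelled myosin IIA peptide; probe or stimulus: TAMRA-labelled myosin IIA heavy-chain peptide probe, 5 nM; medium: HEPES buffer with Ca2+, pH 7.2; schedule: 5 min incubation before reading; benchmarks: neutral control DMSO, positive control TFP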
SR-BI DiI-HDL act: enhances SR-BI lipid uptake from DiI-HDL; CHO ldlA[mSR-BI] cells, DiI-HDL uptake fluorescence, 3 h; 100 = double the neutral-control signal; activation, % at 12.5 µM; 0.096% of 320,000 active;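 active means mean replicate activation of at least 60% and every replicate at or above 60%; inconclusive means mean or all-replicate condition met, but not both; inactive means mean below 60% and not all replicates reaching 60%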;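 further: 0% = median plate neutral-control signal and 100% = twice that signal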
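Material – SR-BI-overexpressing, LDLR-lacking CHO cells · Medium – BSA-supplemented, HEPES-buffered Ham's F12, pH 7.4 · Doses – single concentration · Times – compound with DiI-HDL co-incubation, 3 h at 37 °C · Measured by – bottom-read fluorescence, 550/595 nm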
dFosB activator: activators of mouse delta FosB homodimer. 0.99% of 340,000 active. purified delta FosB, TAMRA-CDK5 oligo fluorescence polarization; percent of positive-control signal above neutral wells. activation, % at 25 µM;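 active means mean activation above about 17%, with every replicate also reaching it, limit read from the data, passing the limit was not always enough; inconclusive means only one of the two conditions met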
Target sequence (P13346 whole entry, looked up): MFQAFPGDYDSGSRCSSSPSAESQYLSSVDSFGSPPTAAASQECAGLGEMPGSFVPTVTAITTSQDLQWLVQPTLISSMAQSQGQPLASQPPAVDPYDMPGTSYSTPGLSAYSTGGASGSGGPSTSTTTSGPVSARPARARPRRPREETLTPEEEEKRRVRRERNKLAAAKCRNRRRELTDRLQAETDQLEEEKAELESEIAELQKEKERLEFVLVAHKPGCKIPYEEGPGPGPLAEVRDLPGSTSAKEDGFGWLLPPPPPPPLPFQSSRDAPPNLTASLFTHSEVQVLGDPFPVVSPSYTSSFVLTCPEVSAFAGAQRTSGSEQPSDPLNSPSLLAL
RAD54 branch: blocks human RAD54 Holliday junction branch migration; FAM/BHQ fluorescence; inhibition, % at 10.4 µM; 0.14% of 360,000 active; AID 602329;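 active means mean normalized replicate activity at least 40 and at least half of replicates scoring 40 or more; inconclusive means only one of the two criteria met; inactive means mean below 40 and under half of replicates reaching 40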;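 further: 0% = median of neutral control wells and 100% = median of positive control wells; inhibitors cause a drop in the FAM fluorescence signal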
* hit, by the source's call; ? = inconclusive; . = not tested or not shown.

SMILES	SR-BI DiI inh	PvdQ inh	S100A4 MyoIIA	SR-BI DiI-HDL act	dFosB activator	RAD54 branch
Cc1cc(C)cc(NC(=O)C2CCN(S(=O)(=O)c3ccc4c(c3)NC(=O)C(C)S4)CC2)c1 (centres undefined)	23	-15	-4	-23	4	10
COC(=O)c1cc(NC(=S)Nc2cc(Cl)cc(Cl)c2)cc(C(=O)OC)c1	86*	0	-4	-86	-4	.
COc1ccc(S(=O)(=O)Nc2ccc3c(c2)C(=O)N([C@@H](C)CO)C[C@@H](C)[C@@H](CN(C)CC2CCCCC2)OCCCC[C@@H](C)O3)cc1	.	.	.	.	.	8
CN(C)CCN(C(=O)c1ccc(C(=O)c2ccccc2)cc1)c1nc2cc3c(cc2s1)OCO3	6	8	-5	-6	?	5
Cc1cc2c(cc1S(=O)(=O)N1CCN(c3cccc(C)c3C)CC1)OCCN2C	-16	3	153*	16	-5	-8
Oc1ccc(-c2nc(-c3ccc(F)cc3)c(-c3ccncc3)[nH]2)cc1	74*	5	2	-74	-9	2
CO[C@@H]1CN(C)C(=O)c2ccc(NS(C)(=O)=O)cc2OC[C@@H](C)N(C)C[C@@H]1C	.	.	43	.	.	5
C[C@@H]1CN([C@H](C)CO)C(=O)c2cc(-c3ccccc3F)cnc2O[C@H]1CN(C)Cc1ccc(F)cc1	.	.	1	.	.	-5
O=[N+]([O-])c1ccc(N2CCSCC2)cc1	-1	54*	-8	1	8	.
Cc1cc(N2CCN(C)CC2)nc2ccc(NC(=S)NCCC(C)C)cc12	6	-20	1	-6	-11	28
Cc1nc(NC(=O)c2ccc(Br)o2)ccc1Br	-6	5	-1	6	1	-4
CO[C@H]1CN(C)C(=O)c2cc(C#N)ccc2OCC[C@@H]2CC[C@@H](OC)[C@H](CN(C)C(=O)[C@H]1C)O2	.	.	1	.	.	-3
COc1ccc(Br)cc1/C=C/C(=O)Nc1c(C)cccc1C	62	-19	.	-62	5	.
Cc1cccc(NC(=O)C2CCN(S(=O)(=O)c3ccc4c(c3)NC(=O)CO4)CC2)c1C	30	-13	-4	.	-10	-8
CN1C(=O)c2cc(NC(=O)Cc3cccs3)ccc2OC[C@H]2O[C@H](CC(=O)N[C@H]3CCN(Cc4ccccc4)C3)CC[C@@H]21	.	.	96*	.	.	-2
CN1CCN(c2nc(-c3ccccc3O)nc3ccccc23)CC1	30	1	7	-30	8	.
Cc1nn(-c2ccccc2)c(N2CCCC2)c1/C=N/NC(=O)c1cc(-c2ccccc2)nc2ccccc12	88*	-11	-6	-88	-10	5
CCC(=O)Nc1ccc2c(c1)OC[C@H](C)N(CC1CCOCC1)C[C@H](C)[C@H](OC)CN(C)C2=O	.	.	13	.	.	-9
CN(C(=O)COC(=O)c1ccc(S(=O)(=O)N2CCOCC2)cc1)c1ccccc1	-70	-10	2	70*	7	6
C/C(=N\Nc1nc2ccccc2[nH]1)c1ccc2c(c1)OCCO2	28	-10	4	-28	15	.
O=C(NNC(=O)c1ccccc1O)c1ccc(Cl)cc1	88*	7	.	-88	13	-4
Cc1cc(C)c(C)c(N=Nc2nc3ccccc3n2C)c1C	79*	11	.	-79	-6	.
COc1cccc(NC(=O)N[C@H]2CC[C@H](CC(=O)NCc3ccccn3)O[C@H]2CO)c1	.	.	7	.	.	1
CCCN1C[C@H](C)[C@@H](OC)CN(C)C(=O)c2cc(NC(=O)c3cccc(F)c3)ccc2OC[C@@H]1C	.	.	10	.	.	-4
COc1ccc(CNC(=O)C[C@@H]2C=C[C@@H](NC(=O)Nc3ccc4c(c3)OCO4)[C@H](CO)O2)cc1	.	.	-1	.	.	0
SMILES	SR-BI DiI inh	PvdQ inh	S100A4 MyoIIA	SR-BI DiI-HDL act	dFosB activator	RAD54 branch
O=C(Nc1cccc(S(=O)(=O)NCc2ccco2)c1)c1cc(-c2ccc(F)cc2)nc2ccccc12	74*	-14	-7	-74	-9	-3
O=[N+]([O-])c1ccc(NN=Cc2ccc(O)cc2)nc1	35	11	0	-35	5	-6
Nc1nc(NCCCN2CCOCC2)nc(Nc2cccc(F)c2)c1[N+](=O)[O-]	8	4	-2	-8	26*	.
Cc1cccc(C(=O)Nc2ccc(C(=O)N/N=C/c3ccc4c(c3)OCO4)cc2)c1	85*	-17	-1	-85	16	-4
O=C(C[C@@H]1CC[C@H]2[C@@H](COC[C@H](O)CN2C(=O)c2ccccc2F)O1)N1CCN(c2ccccc2)CC1	.	.	-19	.	.	4
COc1ccc(C(=O)OCc2ccc(C)cc2)cc1S(=O)(=O)N1CCOCC1	55	-15	-4	-55	-12	-4
N=c1n(CC(=O)c2ccc(Br)cc2)c2ccccc2n1Cc1ccccc1	6	-12	-2	-6	35*	10
Cc1ccc(S(=O)(=O)N(C)C[C@H]2Oc3ccc(NC(=O)Nc4ccccc4)cc3C(=O)N([C@@H](C)CO)C[C@H]2C)cc1	.	.	102*	.	.	-8
C[C@@H]1CN([C@H](C)CO)C(=O)c2cc(C3=CCCC3)cnc2O[C@@H]1CN(C)Cc1ccc(F)cc1	.	.	105*	.	.	-4
CCOc1cc(C(=O)Nc2cccc(C(C)=O)c2)ccc1OCC(=O)N1CCCCC1	74*	-1	-1	-74	-13	.
O=C(CCC(=O)Nc1ccc(F)cc1)N/N=C/c1ccccc1	4	-9	0	-4	18*	-21
CSCCNC(=O)Nc1c(-c2c(Cl)cccc2Cl)noc1C	-142	-4	0	142*	2	.
CCCCOc1ccc(/C=C/C2=CC(C)(C)NC(=S)N2)cc1OCC	89*	-12	.	-89	-7	.
COc1cccc(/C=N/NC(=O)CNC(=O)/C=C\c2ccccc2)c1O	-4	-11	1	4	58*	0
C[C@@H]1CN([C@@H](C)CO)C(=O)c2cccc(NC(=O)C3CCOCC3)c2O[C@H]1CN(C)S(C)(=O)=O	.	.	8	.	.	-1
COc1cc(OC)cc(C(=O)N2CCN(C(=O)c3ccc(-c4ccccc4)cc3)CC2)c1	79*	3	-1	-79	-3	.
COCC(=O)Oc1c(S(=O)(=O)c2ccc(C)cc2)c(C)nn1-c1ccccc1	-13	34*	.	13	14	-10
CCC(=O)N1CCC2(CC1)CN(Cc1nccs1)[C@@H](CO)c1c2c2ccc(OC)cc2n1C	.	.	-23	.	.	.
CCCc1cn([C@H]2C[C@@H]3O[C@H](CO)CC[C@@H]3O[C@@H]2CCc2ccc(-c3ccccc3C#N)cc2)nn1	.	.	9	.	.	.
CCCNC(=O)[C@@H]1[C@@H](CO)[C@@H]2Cn3c(cccc3=O)[C@@H]2N1C(=O)C1CCC1	.	.	106*	.	.	1
COc1cccc(C2NC(c3cccc(OC)c3O)C(C)C(=O)C2C)c1O (centres undefined)	-3	-9	2	3	-4	6
COc1ccc(C)cc1S(=O)(=O)NCCN1CCOCC1	74*	-12	2	-74	-4	-18
COCCCNC(=O)CCc1c(C)nc2c(c(C)nn2-c2ccccc2)c1C	14	8	0	-14	-2	-6
